# Test system: Rattus norvegicus
# Experiment: Compound was evaluated in vivo for the inhibition of LPS-stimulated serum TNF-alpha production in rat after oral administration at a dose 100 mg/kg
# Type: functional
# Procedure, shortened: (§1)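 Male SD rats, 6 weeks old, given compound orally as a suspension in 0.5% CMC. LPS (E. coli B055:B5, 0.1 mg/kg) injected iv 1 h after dosing. Animals killed and bled 90 min later. Serum TNF-α measured by ELISA. ED50 derived from TNF-α yield relative to LPS controls without compound.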
row,SMILES,inhibition in vivo at 100 mg/kg [%]
1,CC(=O)CCCCn1c(=O)c2c(ncn2C)n(C)c1=O [PENTOXIFYLLINE],74.4

# Species on record: Rattus norvegicus
# Experiment: In vitro inhibition of lipopolysaccharide stimulated tumor necrosis factor-alpha production in rat whole blood
# Type: functional
# Procedure, shortened: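 Rat whole blood diluted to 50% in RPMI-1640 containing streptomycin and penicillin. Compound in DMSO, or DMSO vehicle, preincubated for 30 min at 37 °C in 5% CO2. Stimulated with 10 µg/mL LPS (E. coli B055:B5) and incubated 4 h under the same conditions. IC50 taken for inhibition of TNF-α production.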
row,SMILES,IC50 [µM]
1,CC(=O)N1CCc2c(sc(NC(=O)C(C)(C)C)c2C(=O)c2ccccc2Cl)C1,3.4
2,COc1ccc(C(=O)c2c(NC(C)=O)sc3c2CCN(C(C)=O)C3)cc1,26
3,CC(=O)N1CCc2c(sc(NC(=O)c3ccccc3)c2C(=O)c2ccccc2Cl)C1,46
4,CC(=O)N1CCc2c(sc(NC(=O)C(C)Cl)c2C(=O)c2ccccc2Cl)C1 (configuration not stated),12
5,O=C(Nc1sc2c(c1C(=O)c1ccccc1Cl)CCN(C(=O)C1CC1)C2)c1cccnc1,3.9
6,CC(=O)N1CCc2c(sc(NC(=O)c3ccncc3)c2C(=O)c2ccccc2Cl)C1,21
7,CC(=O)N1CCc2c(sc(NC(=O)C3CC3)c2C(=O)c2ccccc2Cl)C1,3
8,CCN1CCc2c(sc(NC(=O)C(C)C)c2C(O)c2ccccc2Cl)C1 (configuration not stated),100
9,CCOC(=O)c1c(NC(=O)c2cccnc2)sc2c1CCN(C(C)=O)C2,22
10,CC(=O)N1CCc2c(sc(NC(=O)C(C)N)c2C(=O)c2ccccc2Cl)C1 (configuration not stated),8
11,CC(=O)N1CCc2c(sc(NC(=O)C(C)(C)C)c2Cc2ccccc2Cl)C1,29
12,CC(=O)N1CCc2c(sc(NC(=O)C3CC3)c2C(=O)c2ccccc2C)C1,2.9
13,CCOC(=O)c1c(NC(=O)C(C)C)sc2c1CCN(C(C)=O)C2,22
14,CC(=O)N1CCc2c(sc(NC(=O)c3cccnc3)c2C(=O)c2cccc(Cl)c2)C1,36
15,CC(=O)CCCCn1c(=O)c2c(ncn2C)n(C)c1=O [PENTOXIFYLLINE],40
16,CCN1CCc2c(sc(NC(=O)C(C)C)c2C(=O)c2ccc3c(c2)OCO3)C1,78
17,CC(C)CN(CC(C)C)c1sc2c(c1C(=O)c1ccccc1Cl)CCN(C(=O)C1CC1)C2,> 100
18,O=C(c1ccccc1Cl)c1c(NC(=O)C2CC2)sc2c1CCN(Cc1ccccc1)C2,6.5
19,CC(=O)N1CCc2c(sc(NC(=O)C3CC3)c2C(=O)c2ccccc2)C1,3
20,O=C(Nc1sc2c(c1C(=O)c1ccccc1Cl)CCN(Cc1ccccc1)C2)c1ccccc1,> 100
21,CC(=O)c1c(NC(=O)C(C)C)sc2c1CCN(C(C)=O)C2,35
22,CC(=O)N1CCc2c(sc(NC(=O)C(C)C)c2C(=O)c2cccc(Cl)c2)C1,7.6
23,C[C@@H]1C[C@H]2[C@@H]3CCC4=CC(=O)C=C[C@]4(C)[C@@]3(F)[C@@H](O)C[C@]2(C)[C@@]1(O)C(=O)CO [DEXAMETHASONE],0.02
24,CC(=O)N1CCc2c(sc(N)c2C(=O)c2ccccc2Cl)C1,72

row,SMILES,IC50 [µM]
1,CC(=O)N1CCc2c(sc(NC(=O)C3CCCCC3)c2C(=O)c2ccccc2Cl)C1,39
2,CC(=O)N1CCc2c(sc(NC(=O)CCc3ccccc3)c2C(=O)c2ccccc2Cl)C1,> 100
3,CCNC(=O)Nc1sc2c(c1C(=O)c1ccccc1Cl)CCN(C(C)=O)C2,10
4,CC(C)C(=O)Nc1sc2c(c1C(=O)c1ccccc1Cl)CCN(C)C2,2
5,CC(=O)c1c(NC(=O)C2CC2)sc2c1CCN(C(C)=O)C2,28
6,O=C(Nc1sc2c(c1C(=O)c1ccccc1Cl)CCN(Cc1ccccc1)C2)c1cccnc1,7.1
7,CC(C)C(=O)Nc1sc2c(c1C(=O)c1ccccc1Cl)CCN(C(=O)C1CC1)C2,2.6
8,CCC(=O)Nc1sc2c(c1C(=O)c1ccccc1Cl)CCN(C(C)=O)C2,15
9,CC(=O)N1CCc2c(sc(N(CC3CCCCC3)CC3CCCCC3)c2C(=O)c2ccccc2Cl)C1,100
10,CC(=O)N1CCc2c(C(=O)c3ccccc3Cl)csc2C1,38
11,CCCCCCC(=O)Nc1sc2c(c1C(=O)c1ccccc1Cl)CCN(C(C)=O)C2,> 100
12,CCOC(=O)c1c(NC(=O)C2CC2)sc2c1CCN(C(C)=O)C2,10
13,CC(=O)N1CCc2c(sc(NC(=O)C(C)Br)c2C(=O)c2ccccc2Cl)C1 (configuration not stated),6
14,CC(=O)N1CCc2c(sc(NC(=O)C(C)C)c2C(=O)c2ccc(Cl)cc2)C1,> 100
15,CC(=O)N1CCc2c(sc(NC(=O)/C=C/c3ccccc3)c2C(=O)c2ccccc2Cl)C1,> 100
16,COc1ccc(C(=O)c2c(NC(C)=O)sc3c2CCN(C(C)=O)C3)cc1OC,46
17,CN1CCc2c(sc(NC(=O)C3CC3)c2C(=O)c2ccccc2Cl)C1,1.3
18,O=C(Nc1sc2c(c1C(=O)c1ccccc1Cl)CCN(C(=O)C1CC1)C2)c1ccccc1,> 100
19,CC(=O)N1CCc2c(sc(NC(=O)c3ccccc3)c2C(=O)c2ccccc2)C1,48
20,CC(=O)N1CCc2c(sc(NC(=O)CCl)c2C(=O)c2ccccc2Cl)C1,> 100
21,CC(=O)N1CCc2c(sc(NC(=O)c3cccnc3)c2C(=O)c2ccccc2Cl)C1,12
22,CC(=O)N1CCc2c(sc(N(C)C(=O)C(C)C)c2C(=O)c2ccccc2Cl)C1,33
23,CC(=O)Nc1sc2c(c1C(=O)c1ccccc1Cl)CCN(C(C)=O)C2,9.5
24,CCN1CCc2c(sc(NC(=O)C(C)C)c2C(=O)c2ccccc2Cl)C1,0.92

row,SMILES,IC50 [µM]
1,CC(=O)N1CCc2c(sc(NC(=O)C(C)C)c2C(=O)c2ccccc2C)C1,3.9
2,COc1cccc(OC)c1C(=O)c1c(NC(C)=O)sc2c1CCN(C(C)=O)C2,88
3,CCN(CC)C(=O)Nc1sc2c(c1C(=O)c1ccccc1Cl)CCN(C(C)=O)C2,0.51
4,CC(=O)N1CCc2c(sc(NC(=O)C(C)C)c2C(C)O)C1 (configuration not stated),38
5,CCN(CC)C(=O)Nc1sc2c(c1C(=O)c1c(OC)cccc1OC)CCN(C(C)=O)C2,3.8
6,CC(=O)N1CCc2c(sc(NC(=O)C3CC3)c2C(=O)c2cccc(Cl)c2)C1,20
7,CC(=O)N1CCc2c(sc(N(C)C(=O)C3CC3)c2C(=O)c2ccccc2Cl)C1,74
8,CC(=O)N1CCc2c(sc(N(CC(C)C)CC(C)C)c2C(=O)c2ccccc2Cl)C1,30
9,CC(=O)N1CCc2c(sc(NC(=O)c3cccnc3)c2C(=O)c2ccccc2)C1,14
10,CC(=O)N1CCc2c(sc(NC(=O)C3CCC3)c2C(=O)c2ccccc2Cl)C1,2.9
11,CCN(CC)C(=O)N(C)c1sc2c(c1C(=O)c1ccccc1Cl)CCN(C(C)=O)C2,10
12,CC(=O)N1CCc2c(sc(NC(=O)C(C)C)c2C(=O)c2ccccc2Cl)C1,2.6
13,Nc1sc2c(c1C(=O)c1ccccc1Cl)CCNC2,> 100
14,CC(=O)N1CCc2c(sc(NC(=O)C(C)C)c2C(=O)c2ccccc2)C1,3
15,O=C(c1ccccc1Cl)c1c(N(CC2CCCCC2)CC2CCCCC2)sc2c1CCN(C(=O)C1CC1)C2,> 100
16,O=C(c1ccccc1Cl)c1c(NC(=O)C2CC2)sc2c1CCN(C(=O)C1CC1)C2,0.9
17,CC(C)C(=O)Nc1sc2c(c1C(=O)c1ccccc1Cl)CCNC2,4
18,CC(=O)N1CCc2c(sc(NC(=O)C(C)(C)C)c2C(O)c2ccccc2Cl)C1 (configuration not stated),19
19,CCc1c(NC(=O)C(C)C)sc2c1CCN(C(C)=O)C2,23
20,CC(=O)N1CCc2c(sc(NC(=O)c3ccc(F)cc3)c2C(=O)c2ccccc2Cl)C1,100
21,CC(C)C(=O)Nc1sc2c(c1C(=O)c1ccccc1Cl)CCN(Cc1ccccc1)C2,5
22,CCN1CCc2c(sc(N(CC)C(=O)C(C)C)c2C(=O)c2ccccc2Cl)C1,10

# Test system: Rattus norvegicus
# Experiment: Compound was evaluated in vivo for the inhibition of LPS-stimulated serum TNF-alpha production in rat after oral administration of the compound
# Type: functional
# Procedure, shortened: as §1
row,SMILES,ED50 [mg/kg]
1,C[C@@H]1C[C@H]2[C@@H]3CCC4=CC(=O)C=C[C@]4(C)[C@@]3(F)[C@@H](O)C[C@]2(C)[C@@]1(O)C(=O)CO [DEXAMETHASONE],0.12

# Test system: Rattus norvegicus
# Experiment: Compound was evaluated in vivo for the inhibition of LPS-stimulated serum TNF-alpha production in rat after oral administration at a dose 50 mg/kg
# Type: functional
# Procedure, shortened: as §1
row,SMILES,inhibition in vivo at 50 mg/kg [%]
1,CC(=O)N1CCc2c(sc(NC(=O)C3CC3)c2C(=O)c2ccccc2Cl)C1,35
2,CC(=O)N1CCc2c(sc(NC(=O)C3CC3)c2C(=O)c2ccccc2C)C1,58.6
3,CCOC(=O)c1c(NC(=O)C(C)C)sc2c1CCN(C(C)=O)C2,49.1
4,CC(=O)N1CCc2c(sc(NC(=O)C3CC3)c2C(=O)c2ccccc2)C1,34.1
5,CC(=O)c1c(NC(=O)C(C)C)sc2c1CCN(C(C)=O)C2,22.7
6,CC(=O)c1c(NC(=O)C2CC2)sc2c1CCN(C(C)=O)C2,31.3
7,CCOC(=O)c1c(NC(=O)C2CC2)sc2c1CCN(C(C)=O)C2,64.2
8,CC(=O)N1CCc2c(sc(NC(=O)C(C)C)c2C(=O)c2ccccc2C)C1,3.9
9,CC(=O)N1CCc2c(sc(NC(=O)C(C)C)c2C(=O)c2ccccc2Cl)C1,2.4
10,CC(=O)N1CCc2c(sc(NC(=O)C(C)C)c2C(=O)c2ccccc2)C1,35

# — ChEMBL document CHEMBL1135145, “Synthesis and bioactivities of novel 4,5,6,7-tetrahydrothieno[2,3-c]pyridines as inhibitors of tumor necrosis factor-alpha (TNF-alpha) production” (Bioorg Med Chem Lett, 2002)
